What was measured:
Plasmodium falciparum [1] = test: Antimalarial activity after 48 hrs against chloroquine-sensitive Plasmodium falciparum 3D7 by [3H]hypoxanthine uptake; assay type: functional, organism-based
Method in brief: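 Asynchronous culture (65-75% rings, 0.5% parasitemia, 2.5% final hematocrit) in RPMI 1640 with 0.5% Albumax II, 0.2% glucose, 0.03% L-glutamine and 5 µM hypoxanthine. Triplicate wells with a 3-fold series of 10.0–0.0412 µg/mL; final DMSO ≤0.01%. 37 °C, 5% CO2: 24 h, then 0.2 µCi/well [3H]hypoxanthine for a further 24 h. Frozen, harvested, scintillation-counted. IC50 from curve fit; mean of 2–3 experiments.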

Plasmodium falciparum [2] = test: Antimalarial activity after 48 hrs against chloroquine-resistant Plasmodium falciparum K1 by [3H]hypoxanthine uptake; assay type: functional, organism-based
Method in brief: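 Asynchronous P. falciparum K1 culture (65-75% ring stage, 0.5% parasitemia; chloroquine, pyrimethamine, cycloguanil resistant) at 2.5% hematocrit in RPMI 1640 with 0.5% Albumax II, glucose, L-glutamine, 5 µM hypoxanthine. Triplicate 3-fold dilutions 10.0–0.0412 µg/mL, DMSO ≤0.01% final, 37 °C, 5% CO2. [3H]-hypoxanthine (0.2 µCi/well) added at 24 h, incorporation counted after further 24 h. IC50 by curve fit, 2–3 experiments.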

KB = test: Cytotoxicity against human KB cells after 48 hrs by alamar blue assay; assay type: cell-based
[3] = Selectivity index, ratio of IC50 for human KB cells to IC50 for chloroquine-sensitive Plasmodium falciparum 3D7; assay type: toxicity, cell-based; conditions: read-out: Ratio IC50
Method in brief: (§1)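 KB IC50 divided by the parasite IC50 (K1 or 3D7). KB cells seeded at 4×10^4 cells/mL in RPMI 1640 with 10% heat-inactivated FCS and grown 24 h. Triplicate dilution series then added for 72 h. AlamarBlue for 2–4 h, fluorescence ex 530/em 585 nm, IC50 by curve fit. Podophyllotoxin as positive control.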

[4] = Selectivity index, ratio of IC50 for human KB cells to IC50 for chloroquine-resistant Plasmodium falciparum K1; assay type: toxicity, cell-based; conditions: read-out: Ratio IC50; method in brief: as §1
[5] = Resistant index, ratio of IC50 for chloroquine-resistant Plasmodium falciparum K1 to IC50 for chloroquine-sensitive Plasmodium falciparum 3D7; assay type: functional
Method in brief: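 IC50 against K1 divided by IC50 against 3D7 (drug-sensitive NF54 clone). Both from [3H]-hypoxanthine incorporation over 48 h: asynchronous cultures at 0.5% parasitemia, 2.5% hematocrit, 3-fold dilutions 10.0–0.0412 µg/mL in triplicate. Label added at 24 h. Means of 2–3 independent experiments.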

| SMILES | IC50 (Plasmodium falciparum [1]) [µM] | IC50 (Plasmodium falciparum [2]) [µM] | IC50 (KB) [µM] | selectivity ratio [3] | selectivity ratio [4] | Ratio IC50 [5] |
| --- | --- | --- | --- | --- | --- | --- |
| COc1ccc2c(c1)[n+]([O-])c(C#N)c(-c1ccc(OC(F)(F)F)cc1)[n+]2[O-] | 0.93 | 1.25 | 8.25 | 8.87 | 6.58 | 1.35 |
| Cc1ccc(-c2c(C#N)[n+]([O-])c3cc(C(F)(F)F)ccc3[n+]2[O-])cc1 | 0.72 | 0.87 | 3.17 | 4.4 | 3.64 | 1.21 |
